Here are results for one molecule from ChEMBL document CHEMBL4819027, “Design, synthesis and biological evaluation of novel 2-(4-(1H-indazol-6-yl)-1H-pyrazol-1-yl)acetamide derivatives as potent VEGFR-2 inhibitors” (Eur J Med Chem, 2021).

Molecules are shown by their SMILES. pIC50: −log10 of the molar value. Calls of active or inactive are those of the source. No cut-off for these calls is given here.

The test system of assay [1] is HGC-27. In words: Antiinvasive activity against human HGC-27 cells assessed as reduction in cell invasion measured after 24 hrs by transwell invasion assay. The class given is functional, cell-based. The gist of the method: (§1)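 Transwell inserts (12 μm pore) were precoated with Matrigel. HGC-27 cells at 5 × 10⁵ cells/mL were placed in the upper well in serum-free medium with compound (0.1, 0.5, 1 μM). The lower chamber held RPMI-1640 with 10% FBS. After 24 h at 37 °C, invaded cells were methanol-fixed and stained with 0.1% crystal violet. Cells were counted in three random fields; three independent experiments, mean ± SD.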

In assay [2] the test system is HGC-27. The experiment in a line: Induction of intracellular ROS generation in human HGC-27cells incubated for 24 hrs by DCFH-DA staining-based flow cytometric analysis. The class given is functional, cell-based. The following applies: dose 0.1-1 µM. Put shortly:
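HGC-27 cells (5.0 × 10⁵ per well) were treated 24 h with compound (0.1, 0.5, 1 μM) or 0.1% DMSO. Harvested cells were loaded with 10 μM DCFH-DA in PBS for 20 min at 37 °C. Green fluorescence intensity was measured by flow cytometry.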
Background: Flow cytometry measures light scatter and fluorescence of single cells or particles in a stream.

The subject of assay [3] is HGC-27. The experiment in a line: Antimigratory activity against human HGC-27 cells assessed as number of migration cells at 0.5 uM measured after 24 hrs by transwell migration assay (reference value: 320). The class given is functional.
In another assay the test system is HUVEC. In words: Cytotoxicity against human HUVEC cells assessed as inhibition of cell growth incubated for 72 hrs by MTT assay. The class given is cell-based. The gist of the method:
(§2)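 Log-phase cells were seeded at 5 × 10³ per well and attached 24 h. HT-29 and GES-1 were grown in DMEM-based medium, A549/HepG2/HGC-27 in RPMI-1640, HUVEC in ECM with ECGS; all media had 10% FBS. Cells were exposed to graded compound concentrations for 72 h at 37 °C. MTT (5 mg/mL stock) was added for 4 h, formazan dissolved in DMSO, and A490 read. IC50 was obtained by nonlinear sigmoidal regression; mean ± S.E. of three experiments.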

Assay [4] has as its system HGC-27. The experiment in a line: Inhibition of cell migration at human HGC-27 cells in 0.1 to 1 uM measured up to 24 hrs by microscopic based wound healing assay. The class given is functional. Conditions: dose 0.1-1 µM, time hrs <=24, TDE = time-dependent effect. The gist of the method:
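HGC-27 grown to 80–90% confluence in 6-well plates, serum-starved 12 h, scratched with 200 µL tip (~1 mm lane). Washed, then given complete medium alone or with compound (0.1, 0.5, 1 µM) or sorafenib positive control. Imaged by inverted microscope at 0, 6 and 24 h; relative scratch closure quantified; mean ± SD, three independent experiments.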

For assay [5], the target named is T1, Vascular endothelial growth factor receptor 2 (Homo sapiens, UniProt P35968). In words: Inhibition of VEGFR2 in human HGC-27 cells assessed as downregulation of VEGFR2 phosphorylation at Tyr1175 at 0.1 to 1 uM after 24 hrs by Westernblot analysis. Conditions: dose 0.1-1 µM. It is filed as cell-based. The gist of the method: (§3)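 HGC-27 cells (1.0 × 10⁶ per 60 mm dish) were treated 24 h with 0.1% DMSO or compound (0.1, 0.5, 1 μM). RIPA lysates with phosphatase inhibitor were quantified by BCA and resolved on 8–12% SDS-PAGE onto nitrocellulose. Blots were probed for p-VEGFR-2 (Tyr1175), p-PI3K (Tyr607), p-AKT (Thr308) and p-mTOR (Ser2448), with ECL detection and densitometry; mean ± SEM.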

For assay [6], the system named is HGC-27. In words: Induction of apoptosis in human HGC-27 cells assessed as downregulation of Bcl-xl protein expression at incubated for 24 hrs by western blot analysis. The following applies: dose 0.1-1 µM.
Assay [7] relates to HGC-27. In words: Induction of apoptosis in human HGC-27 cells assessed as necrotic cells level at 1 uM incubated for 24 hrs by propidium iode and annexin V-FITC staining based flow cytometry (reference value: 1.64%). It is filed as functional. The gist of the method:
(§4)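 HGC-27 cells (1.0 × 10⁶ per 60 mm dish) were treated 24 h with 0.1% DMSO or compound (0.1, 0.5, 1 μM). Cells were stained with Annexin V-FITC in HEPES/NaCl/CaCl₂ binding buffer (pH 7.4) for 15 min at room temperature, then with PI for 10 min. About 10 000 events were acquired by flow cytometry to give viable, early apoptotic, late apoptotic and necrotic fractions.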

The test system of assay [8] is HGC-27. In words: Induction of apoptosis in human HGC-27 cells assessed as late apoptotic cells level at 1 uM incubated for 24 hrs by propidium iode and annexin V-FITC staining based flow cytometry (reference value: 0.86). It is filed as functional. The gist of the method: as §4
The test system of assay [9] is HGC-27. The experiment in a line: Induction of apoptosis in human HGC-27 cells assessed as late apoptotic cells level at 0.5 uM incubated for 24 hrs by propidium iode and annexin V-FITC staining based flow cytometry (reference value: 0.86%). It is filed as functional. Put shortly:
as §4

For assay [10], the system named is HGC-27. The experiment in a line: Induction of apoptosis in human HGC-27 cells assessed as late apoptotic cells level incubated for 24 hrs by propidium iode and annexin V-FITC staining based flow cytometry. It is filed as functional, cell-based. The following applies: dose 0.1-1 µM. The gist of the method:
as §4

Assay [11] has as its system HGC-27. The experiment in a line: Antiproliferative activity against human HGC-27 cells assessed as cell growth inhibition after 72 hrs by MTT assay. It is filed as functional, cell-based. Conditions: HGC-27, 72 h. Put shortly:
as §2
For orientation: Tetrazolium assays rely on reduction of a dye to a coloured formazan, in cell work by metabolically active cells.

Assay [12] has as its system HGC-27. In words: Induction of apoptosis in human HGC-27 cells assessed as early apoptotic cells level at 1 uM incubated for 24 hrs by propidium iode and annexin V-FITC staining based flow cytometry (reference value: 1.48%). It is filed as functional. Put shortly: as §4
The target of assay [13] is T1, Vascular endothelial growth factor receptor 2. The experiment in a line: Inhibition of VEGFR2 in human HGC-27 cells assessed as downregulation of Akt phosphorylation at […] at 0.1 to 1 uM after 24 hrs by Westernblot analysis. It is filed as cell-based. Conditions: dose 0.1-1 µM. Put shortly:
as §3

The subject of assay [14] is HGC-27. In words: Antimigratory activity against human HGC-27 cells assessed as relative closure of scratches at 0.5 uM measured after 6 hrs by scratch wound healing assay relative to control. The class given is functional. The gist of the method: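 HGC-27 monolayers at 80–90% confluence were serum-starved 12 h, then scratched to give 1 mm lanes. After a PBS wash, cells received complete medium with or without compound (0.1, 0.5, 1 μM). Wounds were imaged at 0, 6 and 24 h. Relative scratch closure was quantified against untreated control; mean ± SD of three experiments.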

The test system of assay [15] is HGC-27. In words: Induction of intracellular ROS generation in human HGC-27cells assessed as increase in fluorescence intensity at 0.5 uM incubated for 24 hrs by DCFH-DA staining-based flow cytometric analysis (reference value: 712). It is filed as functional.
The test system of assay [16] is HGC-27. The experiment in a line: Induction of apoptosis in human HGC-27 cells assessed as total apoptotic cells level at 1 uM incubated for 24 hrs by propidium iode and annexin V-FITC staining based flow cytometry. It is filed as functional. Put shortly:
as §4

For assay [17], the target named is T1, Vascular endothelial growth factor receptor 2. In words: Inhibition of VEGFR2 in human HGC-27 cells assessed as reduction in VEGFR-2 phosphorylation after 24 hrs by westernblot analysis. The class given is cell-based. The gist of the method: as §3
Assay [18] concerns HGC-27. The experiment in a line: Antiinvasive activity against human HGC-27 cells assessed as reduction in cell invasion at 0.1 to 1 measured after 24 hrs by transwell invasion assay. The class given is functional, cell-based. The gist of the method: as §1
Assay [19] has as its system HGC-27. The experiment in a line: Induction of apoptosis in human HGC-27 cells assessed as late apoptotic cells level at 0.1 uM incubated for 24 hrs by propidium iode and annexin V-FITC staining based flow cytometry (reference value: 0.86%). The class given is functional. Put shortly: as §4

T1 sequence (P35968 whole entry): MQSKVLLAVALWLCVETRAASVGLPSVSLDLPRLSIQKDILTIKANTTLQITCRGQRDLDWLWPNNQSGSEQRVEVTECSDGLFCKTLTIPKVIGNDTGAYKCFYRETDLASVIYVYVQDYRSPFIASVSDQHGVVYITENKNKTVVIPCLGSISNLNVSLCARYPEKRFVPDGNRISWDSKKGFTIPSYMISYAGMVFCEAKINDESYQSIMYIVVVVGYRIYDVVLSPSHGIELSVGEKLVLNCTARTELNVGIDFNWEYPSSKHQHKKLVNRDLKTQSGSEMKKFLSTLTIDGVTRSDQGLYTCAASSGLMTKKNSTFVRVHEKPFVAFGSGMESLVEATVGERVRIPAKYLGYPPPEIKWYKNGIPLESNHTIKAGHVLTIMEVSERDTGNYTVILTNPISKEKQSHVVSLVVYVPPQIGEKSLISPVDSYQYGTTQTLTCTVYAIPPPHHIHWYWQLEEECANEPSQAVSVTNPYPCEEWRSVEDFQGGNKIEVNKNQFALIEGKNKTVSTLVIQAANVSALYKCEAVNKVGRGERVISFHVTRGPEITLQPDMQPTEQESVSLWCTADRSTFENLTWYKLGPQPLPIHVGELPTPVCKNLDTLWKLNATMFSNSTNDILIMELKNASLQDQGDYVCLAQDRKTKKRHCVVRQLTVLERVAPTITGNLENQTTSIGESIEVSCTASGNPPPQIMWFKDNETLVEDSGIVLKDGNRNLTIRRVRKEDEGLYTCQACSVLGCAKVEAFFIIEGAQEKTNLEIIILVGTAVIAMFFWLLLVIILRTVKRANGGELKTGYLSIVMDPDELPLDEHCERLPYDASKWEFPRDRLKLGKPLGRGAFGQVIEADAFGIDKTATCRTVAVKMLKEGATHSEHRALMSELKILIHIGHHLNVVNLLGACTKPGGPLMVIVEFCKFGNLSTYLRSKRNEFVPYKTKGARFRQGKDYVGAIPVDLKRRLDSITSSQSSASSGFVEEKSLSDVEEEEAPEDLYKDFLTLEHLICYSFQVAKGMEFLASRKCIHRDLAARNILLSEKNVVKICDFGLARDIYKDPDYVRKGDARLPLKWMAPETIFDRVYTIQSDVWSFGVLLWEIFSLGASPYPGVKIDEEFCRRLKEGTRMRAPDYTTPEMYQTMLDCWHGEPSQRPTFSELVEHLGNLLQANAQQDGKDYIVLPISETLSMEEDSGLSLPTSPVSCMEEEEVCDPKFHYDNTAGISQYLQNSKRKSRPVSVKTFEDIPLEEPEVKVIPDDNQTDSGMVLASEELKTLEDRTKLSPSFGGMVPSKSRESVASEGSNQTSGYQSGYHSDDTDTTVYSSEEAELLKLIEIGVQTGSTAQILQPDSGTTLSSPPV

Turning to `CC(=O)Nc1n[nH]c2cc(-c3cnn(CC(=O)Nc4ccc(C)c(C(F)(F)F)c4)c3)ccc12`, the inhibition entry was “Dose-Dependent Effect” in the assay with HGC-27 [1], “Tde” in the assay on HGC-27 [4], “Dose-Dependent Effect” in assay [17] and “Dose-Dependent Effect” in the assay on HGC-27 [18]. Moreover, the Activity result with HGC-27 [2] is “Dose-Dependent Effect”; with HGC-27 [3], 87; with HGC-27 [6] it was “Dose-Dependent Effect”; with HGC-27 [7], 9.59%; in the assay on HGC-27 [8], 17%; in the assay with HGC-27 [9], 11.2%. Besides, the Activity result with HGC-27 [10] is “Dose-Dependent Effect”; with HGC-27 [12], 11.8%; in the assay on HGC-27 [16], 28.8%; with HGC-27 [19] it was 2.67%. For the same molecule, the pIC50 in the assay on HUVEC is 5.15; in the assay with HGC-27 [11], 6.44. In addition, the inhibition result in assay [5] and in assay [13] was “Active” each time. In addition, the inhibition at 0.5 µM in the assay on HGC-27 [14] amounted to 9.5%. In the assay on HGC-27 [15], the Flu intensity is recorded as 945.

Usually inhibition stands for the percentage by which the read-out fell short of the control. In general, pIC50 refers to the IC50 on a negative log10 scale, so that one unit is a factor of ten.
